Measured values reported in ChEMBL document CHEMBL3124940, “Design, synthesis and biological evaluation of D-ring opened galantamine analogs as multifunctional anti-Alzheimer agents” (Eur J Med Chem, 2014).
The source made the active and inactive calls. The rule behind the calls is not given here.

Key:
Acetylcholinesterase = Acetylcholinesterase (Electrophorus electricus, UniProt O42275); assay: Inhibition of electric eel AChE using acetylthiocholine iodide as substrate preincubated for 5 mins followed by substrate addition measured after 5 mins by Ellman's method
Cholinesterase = Cholinesterase (Equus caballus, UniProt P81908); assay: Inhibition of equine serum BChE using butyrylthiocholine iodide as substrate preincubated for 5 mins followed by substrate addition measured after 5 mins by Ellman's method
Outline: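 Ellman's method with equine serum BChE and butyrylthiocholine iodide; DTNB read-out at 412 nm, 25 °C. Phosphate buffer pH 8.0. At least five concentrations (normally 10^-4 to 10^-9 M), each in triplicate, to build the inhibition curve. Data are means of at least three determinations.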

[1] = Selectivity ratio of IC50 for electric eel AChE to IC50 for equine serum BChE
Outline: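 AChE is electric eel Type VI-S with acetylthiocholine; BChE is equine serum with butyrylthiocholine. At least five concentrations, each in triplicate. Ratio = IC50(AChE)/IC50(BChE).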

Rattus norvegicus [2] = assay: Antialzheimer activity in Wistar rat scopolamine-induced cognition impairment model assessed as decrease in amount of errors plus baits not found during exploration at 1 umol/100 g body weight, ip treated for 5 mins prior to scopolamine-challenge measured after 20 to 120 mins by eight-arm radial maze test; format: functional, organism-based
Outline: (§1)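 Female 60-day-old Wistar rats (Han:Wist) trained in an eight-arm radial maze to error-free trials under 60 s on three consecutive days; each animal served as its own control. Test agent given i.p. in saline 5 min before scopolamine (0.05 mg/100 g b. wt., i.p. in saline). Errors plus baits not found after 10 min, and total searching time, recorded before and 20, 60, 120 min after scopolamine; n = 14, mean ± SEM.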

[3] = Induction of nitric oxide release in PBS at 100 uM at pH 7.4 after 24 hrs by Griess method relative to control; format: physicochemical; settings: buffer, pH 7.4, 24 h
Outline: (§2)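 Test compound at 100 µM in phosphate buffer pH 7.4, alone or with 90 µL rat serum added, incubated 37 °C for 24 h. Griess reagent added, then 30 min at 37 °C with gentle shaking; absorbance read at 540 nm and blank-corrected. Nitrite quantified against an NaNO2 calibration curve and expressed as % of a theoretical 1 mol NO per mol nitrate; n = 3.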

[4] = Induction of nitric oxide release in PBS at 100 uM at pH 7.4 after 24 hrs by Griess method in presence of rat serum; format: physicochemical; settings: pH 7.4, 24 h; outline: as §2
Rattus norvegicus [5] = assay: Toxicity in Wistar rat assessed as change in movement at 1 umol/100 g body weight, ip; format: organism-based; settings: in vivo
Rattus norvegicus [6] = assay: Antialzheimer activity in Wistar rat scopolamine-induced cognition impairment model assessed as total exploration time at 1 umol/100 g body weight, ip treated for 5 mins prior to scopolamine-challenge by eight-arm radial maze test relative to control; format: functional; outline: as §1
Rattus norvegicus [7] = assay: Toxicity in Wistar rat scopolamine-induced cognition impairment model assessed as change in movement at 1 umol/100 g body weight, ip; format: organism-based; settings: in vivo
Outline: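 60-day-old female Wistar rats were trained in an eight-arm radial maze to no errors in under 60 s on 3 consecutive days; each rat served as its own control. Compound in saline was given i.p., then scopolamine (0.05 mg/100 g, saline, i.p.) 5 min later. Errors plus baits not found after 10 min and total searching time were recorded before and 20, 60 and 120 min after scopolamine; n = 14, mean ± SEM.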

[8] = biological target: Amyloid-beta precursor protein (Homo sapiens) (UniProt P05067); assay: Inhibition of amyloid beta (1 to 42) aggregation (unknown origin) at 5 uM after 1 hr by thioflavin T fluorescence assay
Outline: (§3)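 Aβ42 stock (200 µM in DMSO) centrifuged 12,000 rpm for 10 min; supernatant used. Compound (2 µL of 0.2–4.0 mM DMSO stock) and 2 µL Aβ42 stock added to 76 µL PBS pH 7.4, incubated 1 h at room temperature. 80 µL of 5 µM ThT in 50 mM glycine-NaOH pH 8.5 then added; fluorescence read at excitation 430 nm, emission 488 nm.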

[9] = biological target: Amyloid-beta precursor protein (Homo sapiens) (UniProt P05067); assay: Inhibition of amyloid beta (1 to 42) aggregation (unknown origin) after 1 hr by thioflavin T fluorescence assay; outline: as §3

Sequence of Cholinesterase (P81908 whole entry): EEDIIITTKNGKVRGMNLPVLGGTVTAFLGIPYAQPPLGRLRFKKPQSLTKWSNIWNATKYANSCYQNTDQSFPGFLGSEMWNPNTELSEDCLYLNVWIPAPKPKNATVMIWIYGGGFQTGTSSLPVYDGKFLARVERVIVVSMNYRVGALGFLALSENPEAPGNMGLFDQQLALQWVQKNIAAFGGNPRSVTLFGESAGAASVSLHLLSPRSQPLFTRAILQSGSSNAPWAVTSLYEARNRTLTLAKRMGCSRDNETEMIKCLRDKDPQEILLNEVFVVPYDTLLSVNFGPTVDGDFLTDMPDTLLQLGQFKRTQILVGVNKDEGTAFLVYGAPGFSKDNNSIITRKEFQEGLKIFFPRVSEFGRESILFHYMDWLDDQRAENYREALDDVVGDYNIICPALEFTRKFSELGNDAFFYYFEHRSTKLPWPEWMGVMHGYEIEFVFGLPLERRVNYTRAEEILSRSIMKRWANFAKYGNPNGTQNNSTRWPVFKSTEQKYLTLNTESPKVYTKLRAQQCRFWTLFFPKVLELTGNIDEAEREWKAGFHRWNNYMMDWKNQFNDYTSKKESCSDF
Sequence of Acetylcholinesterase (O42275 whole entry): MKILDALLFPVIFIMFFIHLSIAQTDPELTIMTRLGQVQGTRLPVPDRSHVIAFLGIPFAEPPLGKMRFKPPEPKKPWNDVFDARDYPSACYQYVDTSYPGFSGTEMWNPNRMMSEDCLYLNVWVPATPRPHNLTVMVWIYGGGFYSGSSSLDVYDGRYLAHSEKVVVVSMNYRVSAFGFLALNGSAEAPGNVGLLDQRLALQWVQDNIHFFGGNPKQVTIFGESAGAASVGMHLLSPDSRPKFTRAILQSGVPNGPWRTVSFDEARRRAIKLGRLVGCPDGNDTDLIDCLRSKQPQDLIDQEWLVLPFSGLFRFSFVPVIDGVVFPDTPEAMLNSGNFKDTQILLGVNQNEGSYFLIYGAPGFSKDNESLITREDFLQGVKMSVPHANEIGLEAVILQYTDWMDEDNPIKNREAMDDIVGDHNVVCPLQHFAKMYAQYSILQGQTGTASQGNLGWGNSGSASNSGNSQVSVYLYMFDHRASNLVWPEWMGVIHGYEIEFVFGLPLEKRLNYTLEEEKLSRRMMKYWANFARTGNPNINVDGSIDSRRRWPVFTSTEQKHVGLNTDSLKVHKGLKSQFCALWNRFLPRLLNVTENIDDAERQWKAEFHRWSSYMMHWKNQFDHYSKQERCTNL
Sequence of Amyloid-beta precursor protein (Homo sapiens) (P05067 whole entry): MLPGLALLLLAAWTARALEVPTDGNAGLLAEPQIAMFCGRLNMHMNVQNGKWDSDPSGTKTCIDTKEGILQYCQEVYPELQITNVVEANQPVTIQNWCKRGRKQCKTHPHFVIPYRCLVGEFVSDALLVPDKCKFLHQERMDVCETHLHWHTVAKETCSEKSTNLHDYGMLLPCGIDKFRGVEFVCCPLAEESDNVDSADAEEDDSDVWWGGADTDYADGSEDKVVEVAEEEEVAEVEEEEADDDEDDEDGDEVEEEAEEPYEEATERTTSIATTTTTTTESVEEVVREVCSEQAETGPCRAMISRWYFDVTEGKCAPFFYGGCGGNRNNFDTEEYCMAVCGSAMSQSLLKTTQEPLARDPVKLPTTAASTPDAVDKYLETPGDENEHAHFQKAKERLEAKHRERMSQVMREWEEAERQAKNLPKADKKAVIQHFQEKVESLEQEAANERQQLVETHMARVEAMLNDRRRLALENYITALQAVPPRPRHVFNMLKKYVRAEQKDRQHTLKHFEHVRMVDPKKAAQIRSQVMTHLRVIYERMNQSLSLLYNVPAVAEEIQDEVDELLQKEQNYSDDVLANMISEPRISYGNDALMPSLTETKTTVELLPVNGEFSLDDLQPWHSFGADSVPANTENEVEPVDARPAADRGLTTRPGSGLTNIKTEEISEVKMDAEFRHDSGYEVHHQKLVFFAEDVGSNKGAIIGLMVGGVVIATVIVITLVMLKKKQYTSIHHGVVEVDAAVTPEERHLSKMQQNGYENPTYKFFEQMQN

Compound | IC50 (Acetylcholinesterase) [µM] | IC50 (Cholinesterase) [µM] | Ratio IC50 [1] | also measured
COc1ccc2c(c1)[nH]c1cccc(CNCc3ccccc3)c12 | > 50 | 29.9 | – | –
COc1ccc2c(c1)[nH]c1cccc(CNC(C)C)c12 | 50.8 | 10.1 | 5.03 | –
COc1ccc2c(c1)[nH]c1cccc(CN(C(=O)CCO[N+](=O)[O-])C(C)C)c12 | 2.21 | 2.5 | 0.88 | Activity (Rattus norvegicus [2]): Active; Activity [3]: 4.8%; Activity [4]: Active; Activity (Rattus norvegicus [5]): Non-toxic; Time (Rattus norvegicus [6]): 107 s; Activity (Rattus norvegicus [7]): Non-toxic
CCN(CC)Cc1cccc2[nH]c3cc(OC)ccc3c12 | 37.9 | 14.9 | 2.54 | –
CCN(CC)Cc1cccc2oc3cc(OC)ccc3c12 | 39.1 | 27.4 | 1.43 | –
COc1cc(/C=C/C(=O)CC(=O)/C=C/c2ccc(O)c(OC)c2)ccc1O | – | – | – | inhibition [8]: inactive; inhibition [9]: Dose-dependent effect
